Screening results deposited in PubChem BioAssay by The Scripps Research Institute Molecular Screening Center.
RORA inh: inhibitors of orphan receptor RORA, primary screen, cell-based, luminescence. Nuclear receptor ROR-alpha (Homo sapiens), P35398. CHO-K1 Gal4-RORA LBD luciferase reporter. inhibition, % at 10 µM. 65,000 tested, 0.43% active. AID 561, 2006;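 active = inhibition above the mean of all tested compounds plus 3 SD, cut at about 52% in these data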
Target sequence (P35398 whole entry, looked up, the tested form may be a part): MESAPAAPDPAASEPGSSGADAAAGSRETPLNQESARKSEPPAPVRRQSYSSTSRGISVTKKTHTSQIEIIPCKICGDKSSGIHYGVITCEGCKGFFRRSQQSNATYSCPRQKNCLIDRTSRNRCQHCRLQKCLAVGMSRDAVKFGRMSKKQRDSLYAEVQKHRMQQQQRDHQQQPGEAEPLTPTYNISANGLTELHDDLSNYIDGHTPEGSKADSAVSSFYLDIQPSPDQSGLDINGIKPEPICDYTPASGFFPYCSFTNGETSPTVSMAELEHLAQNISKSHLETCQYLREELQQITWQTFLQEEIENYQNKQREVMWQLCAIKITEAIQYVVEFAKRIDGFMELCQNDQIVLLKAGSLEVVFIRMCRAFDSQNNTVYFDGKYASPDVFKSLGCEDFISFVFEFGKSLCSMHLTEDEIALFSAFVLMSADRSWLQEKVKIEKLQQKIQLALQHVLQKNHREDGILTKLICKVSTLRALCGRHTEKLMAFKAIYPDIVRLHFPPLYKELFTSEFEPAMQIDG
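Material: transiently transfected CHO-K1 cells, Gal4-DBD/human RORA-LBD fusion plus 5xGal4-luciferase reporter; doses: single concentration per compound, 10 µM final; incubation: 20 h at 37 °C; detection: luminescence from basal luciferase reporter expression; read-out: % inhibition of basal luciferase versus +RORA/-RORA DMSO controls; replication: tested once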
Hits are given with their value; - = inactive. Shown is part of a subset that was picked to be rich in hits.

SMILES | RORA inh
CC1Cc2ccccc2N1C(=O)CSc1nnc(-c2ccc(S(=O)(=O)N3CCCC3)cc2)o1 (centres undefined) | -
CCCc1cc(=O)[nH]c(SCC(=O)Nc2ccc(OC(F)F)cc2)n1 | -
COc1cccc(NC(=O)c2nnn(Cc3ccc(Br)cc3F)c2N)c1 | -
Cn1c(=O)c2nc(Cl)n(Cc3ccc(Cl)cc3Cl)c2n(C)c1=O | -
COc1ccc(-c2cn3c(C)c(C(=O)NC(C)(C)C)sc3n2)cc1 | -
c1ccc(-n2ncc3c(NC4CCCCCC4)ncnc32)cc1 | -
Cc1ccccc1C(=O)/C=C1\NC(=O)CS1 | -
O=C(Nc1ccc2c(c1)ncn2C1CCCCC1)c1ccco1 | -
O=C1COc2ccc(OCc3ccc(F)cc3)cc21 | -
Cc1cc(N2CCN(c3nc4ccccc4s3)CC2)n2ncnc2n1 | 75
Cc1cc(C)nc(SCC(=O)Nc2ccc(N3CCOCC3)c(Cl)c2)n1 | 53
CCc1cc2c3c(c(=O)oc2cc1O)CCCC3 | -
Cc1nnc2sc(-c3cc4ccccc4o3)nn12 | -
Cc1ccc2c(c1)C(N1CCCC1=O)CC(c1ccco1)N2 (centres undefined) | -
Cc1ccc(-c2cn3nc(C)c(C)nc3n2)cc1 | 74
COC(=O)c1c(-c2cccs2)csc1NC(=O)c1cccnc1 | -
C=C(C)Cn1c(N2CC(C)CC(C)C2)nc2c1c(=O)[nH]c(=O)n2C (centres undefined) | -
Cc1cc(N2CCCCC2)n2ncc(-c3ccc(Cl)cc3)c2n1 | -
COc1cccc(-c2noc(-c3cccs3)n2)c1 | -
c1ccc2c(c1)CCN(c1nc3cc4c(cc3s1)OCCO4)C2 | 64
O=C(c1ccco1)N1CCN(c2ccc(Cl)cc2)CC1 | -
Cn1c(CCNC(=O)c2ccccc2F)nnc1SCc1nc2ccccc2c(=O)[nH]1 | -
CCC(NC(=O)Nc1ncccc1C)(C(F)(F)F)C(F)(F)F | -
CCn1c(SCC(=O)Nc2cccc(NC(C)=O)c2)nnc1C(C)C | -
COc1ccccc1-c1nnc(SCC(=O)Nc2nc(-c3ccccc3)cs2)n1C | -
SMILES | RORA inh
CC1(C)Cc2c(sc3nc4n(c(=N)c23)CCC4)CO1 | -
COc1ccc(NC(=O)CSc2nnc(Cn3c(=O)sc4ccccc43)n2C)c(OC)c1 | -
CCOC(=O)C1CCN(S(=O)(=O)C(F)(F)c2nc3ccccc3s2)CC1 | -
COc1cccc(C(=O)c2sc(NC(C)C)nc2N)c1 | 57
Cc1cccc(-n2ncc3c(N4CCC5(CC4)OCCO5)ncnc32)c1 | -
Cc1cccc(-c2noc(Cc3ccc(Cl)cc3)n2)c1 | -
COC(=O)Cn1nc(-c2ccccc2)n(-c2ccccc2)c1=S | -
Cc1ccc(C)n1/N=C1/NC(=O)CS1 | -
COc1cccc2c(=O)n(CC(=O)N3CCN(c4ccccc4)CC3)ccc12 | -
Cc1nc(NC(C)c2ccccc2)c2oc3ccccc3c2n1 (centres undefined) | 58
CC(=O)Nc1ccc(SCC(=O)c2cc(C)n(Cc3cccs3)c2C)cc1 | 67
c1ccc(-c2onc3cc4c(cc23)OCCO4)cc1 | -
CC(=O)OC(C(=O)Nc1ccccc1)C(C)S(=O)(=O)c1ccccc1 (centres undefined) | -
CN(C)CCCN1C(=O)C(O)=C(C(=O)c2cccs2)C1c1ccccn1 (centres undefined) | -
COc1ccc(C(=O)Nc2cc(C)on2)cc1 | -
COC(=O)c1ccccc1NC(=O)CN1CCC(NC(=O)c2ccccc2C)CC1 | -
Cn1cc(Cl)c(-c2nc3ccccc3[nH]2)n1 | -
Cc1cccc(-n2c(CNC(=O)c3ccccc3)nnc2SCC(=O)Nc2nccs2)c1 | -
CN(C)c1ccc(C2=NOC(CN3C(=O)c4ccccc4S3(=O)=O)C2)cc1 (centres undefined) | -
CCC1CCCCN1CCCNC(=O)COc1cc(=O)n(C)c2ccccc12 (centres undefined) | -
O=C(CSc1nnnn1C1CC2CCC1C2)Nc1ccnc2ccccc12 (centres undefined) | 85
CC(C)C1N(S(=O)(=O)c2ccccc2)CCN1S(=O)(=O)c1ccccc1 | -
Cc1nn(Cc2nc(-c3cccs3)no2)c(C)c1Br | -
COc1cccc(-c2nc(-c3ccccc3)no2)c1 | -
COC(=O)c1ccc(CSc2nc3scc(-c4cccs4)c3c(=O)[nH]2)o1 | -
SMILES | RORA inh
CNc1nc(C)nc(-c2ccccc2O)n1 | -
CC1(C)CC(=O)C2=C(C1)Oc1nc3ccccc3cc1C2C(C#N)C#N (centres undefined) | 72
O=C(NCC1CCCO1)C1CC(=O)N(C2CCCCCC2)C1 (centres undefined) | -
Clc1cc(Cl)c(OCc2nc(-c3ccccn3)no2)cc1Cl | -
COc1cc2c(cc1OC)C(=NCCC(=O)O)NC(C)(C)C2 | -
O=C(CSc1nnc(NC(=O)CN2CCOCC2)s1)Nc1ccccc1 | -
CC(=O)Nc1ccc(S(=O)(=O)NCCNC(=O)c2ccccc2F)cc1 | -
c1ccc(-c2cnnc(N3CCCCC3)n2)cc1 | -
CCn1c(C)nc2cc(-c3nc4n(n3)Cc3ccccc3-4)ccc21 | 96
O=C1c2ccccc2S(=O)(=O)N1Cc1nc2ccccc2s1 | 54
